Data as given in PMC9187044 (Environmental Toxicology and Chemistry, 2021).
“Also recorded” adds a separate entry of the source. Like-named read-outs stand apart in the source and are kept apart here. Blank lines part the entries; values can stand above or below the compound they belong to.

What was measured:
[1] = Rainbow trout liver S9 substrate depletion assay; type: in vitro ADME, rainbow trout (Oncorhynchus mykiss); settings: for Depletion / biotransformation in RT-S9 assay (in words): active RT-S9, tested individually, up to 2 h
[2] = Cofactor-limited depletion of T12 in RT-S9 assay; type: in vitro ADME, rainbow trout (Oncorhynchus mykiss)
How it was run: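 Pooled liver S9 from five trout, 2 mg/ml protein, in 100 mM PPBS pH 7.8 with 10 μg/ml alamethicin, at 11 °C; substrate starts at about 1.0 µM. Duplicate six-sample time series over 60 min, either with no added cofactors, NADPH (2 mM) alone, NADPH plus UDPGA (2 mM), GSH (5 mM) or PAPS (0.1 mM), or all cofactors. Parent and N-demethyl product measured by LC–MS/MS.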

[3] = ref Chen et al., 2016, cited from earlier work; for CLint,in vivo: RT-S9
[4] = Baseline equilibrium BCF predicted from DMLW and phospholipid content; design: species or system fish; settings: fML of 1%
[5] = 14C-labeled, 1.1 × 10^6 cells/ml, by 2.5 h; ref Bernhard et al., 2006; cited from earlier work
[6] = human liver microsomes; ref Seguin et al., 2019; cited from earlier work
[7] = RT-S9 substrate depletion assay, cationic surfactants tested as mixtures of six; type: in vitro ADME, rainbow trout (Oncorhynchus mykiss); settings: for CLint,in vivo lower in mixture than tested individually: Mixture 2; for Clearance rate in mixture compared with single-compound assay (in words): Mixture 1
[8] = N-demethylation metabolite formation in RT-S9 assay; type: in vitro ADME, rainbow trout (Oncorhynchus mykiss); settings: for Time of peak concentration of 2° alkylamine metabolite: 2-h RT-S9 assay; for 1° alkylamine product present at last time point as % of removed parent: 120 min
How it was run: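 Trout liver S9 (2 mg/ml protein) with 2 mM NADPH, 2 mM UDPGA, 0.1 mM PAPS, 5 mM GSH and alamethicin, pH 7.8, 11 °C; substrate starts at about 1.0 µM. Sampled at 0, 20, 40, 60, 90 and 120 min and quenched in ice-cold acetonitrile. N-demethylated products scanned by LC–MS/MS and quantified against external standards. Metabolite mass divided by parent mass removed at the same time point.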

[9] = In vitro half-life with human liver microsomes; type: in vitro ADME

Structure (SMILES): CCCCCCCCCCCCN(C)C [T12, N,N-Dimethyldodecylamine]
Depletion / biotransformation in RT-S9 assay (in words) [1]: reduced below the limit of quantitation
CLint,in vivo ([2]; RT-S9 with only NADPH added): 224 ml h^–1 g liver^–1
Clearance (in words) ([2]; UDPGA or GSH in combination with NADPH, vs NADPH only): did not result in increased clearance
Depletion (in words) ([2]; active RT-S9, no added cofactors): no significant depletion
CLint,in vivo [3]: 472 ml h^–1 g liver^–1

Factor by which BCFbaseline estimate exceeds empirical BCF or BAF [4]: 10
Predicted BCFbaseline [4]: 14,000 L kg^–1
Structure (SMILES): CCCCCCCCCCCCCN [P13, Tridecylamine]

Clearance rate relative to alkylamine analog P12 ([1]; RT-S9 assay): 10 times higher
Structure (SMILES): CCCCCCCCCCCC(=O)OCCN [P12‐Ac, 2-aminoethyl laurate]

Depletion / biotransformation in RT-S9 assay (in words) [1]: no significant biotransformation
Structure (SMILES): CCCCCCCCCC[N+](C)(C)C.[Br-] [Q10, N,N,N-Trimethyldecylammonium bromide]

Factor by which BCFbaseline estimate exceeds empirical BCF or BAF [4]: 70
Structure (SMILES): CCCCCCCCCCCCCCCCN [P16, Hexadecylamine]
Depletion / biotransformation in RT-S9 assay (in words) [1]: No significant depletion; also recorded: no detectable biotransformation
Concentration remaining, % of starting value [5]: 56.0 ± 1.3%

Structure (SMILES): CCCCCCCCCCCCCCCC[N+](C)(C)Cc1ccccc1 [BAC16]
In vitro half-life [6]: 15 min

Structure (SMILES): CCCCCCCCN [P8]
Depletion / biotransformation in RT-S9 (in words) [3]: no significant depletion

Structure (SMILES): CCCCCCCC[N+](C)(C)C.[Cl-] [Q8]
Depletion / biotransformation in RT-S9 (in words) [3]: identical result

Factor by which BCFbaseline estimate exceeds empirical BCF or BAF [4]: 3.1
Structure (SMILES): CCCCCCCCCCCCCCN(C)C [T14, N,N-Dimethyltetradecylamine]

Structure (SMILES): CCCCCCCCCN(C)C [T9, N,N-Dimethylnonylamine]
Depletion / biotransformation in RT-S9 assay (in words) [1]: reduced below the limit of quantitation
CLint,in vivo lower in mixture than tested individually [7]: 43%

Depletion / biotransformation in RT-S9 assay (in words) [1]: no significant biotransformation
Factor by which BCFbaseline estimate exceeds empirical BCF or BAF [4]: 33
Structure (SMILES): CCCCCCCCCCCCCC[N+](C)(C)C.[Cl-] [Q14, N,N,N-Trimethyltetradecylammonium chloride]

Structure (SMILES): CCCCCCCCCCCCCN(C)C [T13, N,N-Dimethyltridecylamine]
Clearance rate in mixture compared with single-compound assay (in words) [7]: not significantly different

Depletion / biotransformation in RT-S9 assay (in words) [1]: reduced below the limit of quantitation
Clearance rate in mixture compared with single-compound assay (in words) [7]: not significantly different
Time of peak concentration of 2° alkylamine metabolite [8]: 20 min
Structure (SMILES): CCCCCCCCCCN(C)C [T10, N,N-Dimethyldecylamine]

Time of peak concentration of 2° alkylamine metabolite [8]: 120 min
Factor by which BCFbaseline estimate exceeds empirical BCF or BAF [4]: 42
Structure (SMILES): CCCCCCCCCCCCCCCCN(C)C [T16, N,N-Dimethylhexadecylamine]

Structure (SMILES): CCCCCCCCCCCCCCCC[N+](C)(C)C.[Cl-] [Q16, N,N,N-Trimethylhexadecylammonium chloride]
Depletion / biotransformation in RT-S9 assay (in words) [1]: no significant biotransformation

Depletion / biotransformation in RT-S9 assay (in words) [1]: No significant depletion
Structure (SMILES): CCCCCCCCCCCCCCN [P14, Tetradecylamine]

Structure (SMILES): CCCCCCCCCC[N+](C)(C)Cc1ccccc1.[Cl-] [BAC10]
In vitro half-life [6]: 1 min

Structure (SMILES): CCCCCCCCNC [S8]
Depletion / biotransformation in RT-S9 (in words) [3]: negligible depletion

CLint,in vivo lower in mixture than tested individually [7]: 50%
1° alkylamine product present at last time point as % of removed parent [8]: 25%
Structure (SMILES): CCCCCCCCCCCCNC [S12, N-Methyldodecylamine]
CLint,in vivo [3]: 162 ml h^–1 g liver^–1

Depletion / biotransformation in RT-S9 assay (in words) [1]: No significant depletion
Structure (SMILES): CCCCCCCCCCCCCC[N+](C)(C)Cc1ccccc1.[Cl-] [BAC14, Benzyldimethyltetradecylammonium chloride]

CLint,in vitro ([1]; RT-S9, present study, tested individually): 0.14 ml h^–1 mg protein^–1
Depletion / biotransformation in RT-S9 assay (in words) [1]: significant depletion
HLM CLint,in vitro faster than RT-S9 CLint,in vitro ([9]; HLM vs present study RT-S9): approximately 100 times
CLint,in vitro corresponding to HLM half-life ([9]; from half-life of ref Seguin et al., 2019): 13.86 ml h^–1 mg protein^–1
Structure (SMILES): CCCCCCCCCCCC[N+](C)(C)Cc1ccccc1 [BAC12, Benzyldimethyldodecylammonium chloride]
In vitro half-life [6]: 3 min

Structure (SMILES): CCCCCCCCCCCC[N+](C)(C)C.[Cl-] [Q12]
Depletion / biotransformation in RT-S9 (in words) [3]: identical result

CLint,in vivo lower in mixture than tested individually [7]: 70%
1° alkylamine product present at last time point as % of removed parent [8]: 55%
Factor by which BCFbaseline estimate exceeds empirical BCF or BAF [4]: 49
Structure (SMILES): CCCCCCCCCCCCCCCCNC [S16, N-Methylhexadecylamine]

1° alkylamine product present at last time point as % of removed parent [8]: 10%
Structure (SMILES): CCCCCCCCCCNC [S10, N-Methyldecylamine]

Structure (SMILES): CCCCCCCCCC[N+](C)(C)CCCCCCCCCC [DDAC, didecyldimethylammonium chloride]
Factor by which BCFbaseline estimate exceeds empirical BCF or BAF [4]: 420

Factor by which BCFbaseline estimate exceeds empirical BCF or BAF [4]: 128
Structure (SMILES): CCCCCCCCCCCCCCCCCCN(C)C [T18, N,N‐dimethyloctadecylamine]

Clearance rate in mixture compared with single-compound assay (in words) [7]: not significantly different
Structure (SMILES): CCCCCCCCCN [P9, Nonylamine]

Structure (SMILES): CCCCCCCCN(C)C [T8, N,N-Dimethyloctylamine]
CLint,in vivo [3]: 184 ml h^–1 g liver^–1

Depletion / biotransformation in RT-S9 assay (in words) [1]: No significant depletion
Structure (SMILES): CCCCCCCCCCCCN [P12, Dodecylamine]
CLint,in vivo [3]: 37 ml h^–1 g liver^–1
